{"source": "ChEMBL document CHEMBL1155662", "about": "“New phloroglucinol derivatives from Hypericum papuanum” (2000)", "assay_type_in_all_cases": "functional", "key": {"Bacillus cereus": {"test_system": "Bacillus cereus", "experiment": "Antibacterial activity against Bacillus cereus ATCC 10702 after 20 hrs by MTT assay", "details": "ATCC 10702, 20 h", "how_it_was_run": "(§1)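 Twofold broth doubling-dilution in nutrient broth. Overnight 37 °C cultures diluted to about 10^5 cells/mL. Compounds from 1 mg/mL MeOH stocks were dried in the first wells, then redissolved in DMSO, broth and culture before serial dilution. Plates held 20 h at 37 °C in a moist atmosphere. 0.25% aqueous MTT was added and plates reincubated 4 h; violet turbid wells scored as living bacteria.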"}, "[1]": {"test_system": "Staphylococcus epidermidis", "experiment": "Antibacterial activity against Staphylococcus epidermidis ATCC 12228 after 20 hrs by MTT assay", "details": "ATCC 12228, 20 h", "how_it_was_run": "as §1"}, "Micrococcus luteus": {"test_system": "Micrococcus luteus", "experiment": "Antibacterial activity against Micrococcus luteus ATCC 9341 after 20 hrs by MTT assay", "details": "ATCC 9341, 20 h", "how_it_was_run": "as §1"}}}
{"molecule": "C=C(C)[C@@H]1CC23C(=O)C(C(=O)C(C)C)=C(O)[C@](C)(C[C@H]2C1(C)C)C3=O", "note": "[LALIBINONE A]", "values": [{"measurement": "MIC", "setting": "Bacillus cereus", "value": 64, "unit": "µg/mL"}, {"measurement": "MIC", "setting": "[1]", "value": 64, "unit": "µg/mL"}, {"measurement": "MIC", "setting": "Micrococcus luteus", "value": 64, "unit": "µg/mL"}]}
{"molecule": "O=C(N[C@H](CO)[C@H](O)c1ccc([N+](=O)[O-])cc1)C(Cl)Cl", "note": "[CHLORAMPHENICOL]", "values": [{"measurement": "MIC", "setting": "Bacillus cereus", "value": 2, "unit": "µg/mL"}, {"measurement": "MIC", "setting": "[1]", "value": 4, "unit": "µg/mL"}, {"measurement": "MIC", "setting": "Micrococcus luteus", "value": 1, "unit": "µg/mL"}]}
{"molecule": "C=C(C)[C@@H]1CC23C(=O)[C@@](C)(C[C@H]2C1(C)C)C(=O)C(C(=O)C(C)CC)=C3O", "note": "(stereo partly drawn) [LALIBINONE C]", "values": [{"measurement": "MIC", "setting": "Bacillus cereus", "value": 16, "unit": "µg/mL"}, {"measurement": "MIC", "setting": "[1]", "value": 32, "unit": "µg/mL"}, {"measurement": "MIC", "setting": "Micrococcus luteus", "value": 64, "unit": "µg/mL"}]}
{"molecule": "CC(C)C(=O)C1=C(O)[C@]2(C)C[C@H]3C(C)(C)CCC3(C1=O)C2=O", "note": "[LALIBINONE E]", "values": [{"measurement": "MIC", "setting": "Bacillus cereus", "value": "> 128", "unit": "µg/mL"}, {"measurement": "MIC", "setting": "[1]", "value": "> 256", "unit": "µg/mL"}, {"measurement": "MIC", "setting": "Micrococcus luteus", "value": "> 128", "unit": "µg/mL"}]}
{"molecule": "C=C(C)[C@H]1CC23C(=O)C(C(=O)C(C)C)=C(O)[C@](C)(C[C@H]2C1(C)C)C3=O", "note": "[LALIBINONE B]", "values": [{"measurement": "MIC", "setting": "Bacillus cereus", "value": 64, "unit": "µg/mL"}, {"measurement": "MIC", "setting": "[1]", "value": 128, "unit": "µg/mL"}, {"measurement": "MIC", "setting": "Micrococcus luteus", "value": 64, "unit": "µg/mL"}]}
{"molecule": "C=C(C)[C@H]1CC23C(=O)[C@@](C)(C[C@H]2C1(C)C)C(=O)C(C(=O)C(C)CC)=C3O", "note": "(stereo partly drawn) [LALIBINONE D]", "values": [{"measurement": "MIC", "setting": "Bacillus cereus", "value": 16, "unit": "µg/mL"}, {"measurement": "MIC", "setting": "[1]", "value": 32, "unit": "µg/mL"}, {"measurement": "MIC", "setting": "Micrococcus luteus", "value": 64, "unit": "µg/mL"}]}
